Test results reported in ChEMBL document CHEMBL1153911 (Bioorg Med Chem Lett, 2009).

What was measured:
Mu-type opioid receptor [1] = target: T1, Mu-type opioid receptor (Homo sapiens, UniProt P35372); assay: […] activity against mu opioid receptor expressed in CHO cells assessed as stimulation [35S]GTPgammaS binding relative to DAMGO; assay type: functional, cell-based; parameters: concentration or dose not given beside the values
In short: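 Membranes (10 µg) from the same receptor-expressing CHO cells incubated 30 min with 10 µM GDP, 0.1 nM [35S]GTPγS and varying drug concentrations. Nonspecific binding defined by 10 µM unlabelled GTPγS. Relative Emax and EC50 from nonlinear regression of concentration-effect curves.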

Homo sapiens [2] = organism: Homo sapiens; assay: Selectivity ratio of Ki for delta opioid receptor to Ki for mu opioid receptor
In short: (§1)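 CHO cell membranes (50 µg) expressing cloned mu, delta or kappa opioid receptors, labelled with […] (mu), [3H]NTI (delta) or [3H]norBNI (kappa), with varying drug concentrations, 90 min at 30 °C. […] IC50 from Hill-plot linear regression, converted to Ki by Cheng-Prusoff.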

Homo sapiens [3] = organism: Homo sapiens; assay: Selectivity ratio of Ki for kappa opioid receptor to Ki for mu opioid receptor; in short: as §1
[4] = target: Delta-type opioid receptor (Homo sapiens, UniProt P41143); assay: Displacement of [3H]NTI from delta opioid receptor expressed in CHO cells; assay type: cell-based
Sequence of Delta-type opioid receptor (P41143 whole entry): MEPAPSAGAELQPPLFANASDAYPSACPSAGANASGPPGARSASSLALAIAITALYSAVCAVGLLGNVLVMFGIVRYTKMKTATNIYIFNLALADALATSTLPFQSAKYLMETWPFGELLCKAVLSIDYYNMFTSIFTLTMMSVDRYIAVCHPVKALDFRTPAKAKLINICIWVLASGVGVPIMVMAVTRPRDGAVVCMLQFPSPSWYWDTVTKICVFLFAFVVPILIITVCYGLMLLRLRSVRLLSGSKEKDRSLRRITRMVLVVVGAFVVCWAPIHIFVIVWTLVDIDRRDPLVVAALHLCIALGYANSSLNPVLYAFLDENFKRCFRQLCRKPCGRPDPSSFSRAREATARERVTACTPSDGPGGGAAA
In short: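 CHO cell membranes (50 µg) expressing cloned mu, delta or kappa opioid receptors, labelled with […] (mu), [3H]NTI (delta) or [3H]norBNI (kappa), with varying drug concentrations, 90 min at 30 °C. IC50 from Hill-plot linear regression, converted to Ki by Cheng-Prusoff.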

Mu-type opioid receptor [5] = target: T1, Mu-type opioid receptor; assay: Displacement of [3H]DAMGO from mu opioid receptor expressed in CHO cells; assay type: cell-based
[6] = target: Kappa-type opioid receptor (Homo sapiens, UniProt P41145); assay: Displacement of [3H]norBNI from kappa opioid receptor expressed in CHO cells; assay type: cell-based
Sequence of Kappa-type opioid receptor (P41145 whole entry): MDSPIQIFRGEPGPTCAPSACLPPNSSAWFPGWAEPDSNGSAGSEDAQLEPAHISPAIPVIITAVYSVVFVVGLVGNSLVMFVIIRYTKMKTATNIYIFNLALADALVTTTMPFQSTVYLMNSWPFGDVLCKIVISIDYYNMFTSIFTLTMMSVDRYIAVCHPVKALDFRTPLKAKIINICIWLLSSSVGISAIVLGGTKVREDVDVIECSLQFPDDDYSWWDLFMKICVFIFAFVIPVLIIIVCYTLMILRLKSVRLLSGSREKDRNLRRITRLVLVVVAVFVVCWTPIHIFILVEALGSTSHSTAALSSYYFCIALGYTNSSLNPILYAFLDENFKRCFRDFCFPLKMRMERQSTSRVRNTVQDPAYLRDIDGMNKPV

Mu-type opioid receptor [7] = target: T1, Mu-type opioid receptor; conditions: CHO

T1 sequence (P35372 whole entry): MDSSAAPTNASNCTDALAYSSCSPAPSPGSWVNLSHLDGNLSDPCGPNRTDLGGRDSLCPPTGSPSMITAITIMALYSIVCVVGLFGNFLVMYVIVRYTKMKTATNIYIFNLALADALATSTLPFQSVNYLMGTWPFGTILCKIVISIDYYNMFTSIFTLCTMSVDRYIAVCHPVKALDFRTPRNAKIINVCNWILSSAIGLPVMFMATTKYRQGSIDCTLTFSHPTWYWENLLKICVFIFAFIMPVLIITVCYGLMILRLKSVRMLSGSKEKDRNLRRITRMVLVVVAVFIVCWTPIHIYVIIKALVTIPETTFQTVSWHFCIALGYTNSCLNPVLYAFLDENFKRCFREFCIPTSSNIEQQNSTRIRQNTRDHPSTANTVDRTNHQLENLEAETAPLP

With `O=C(O[C@@]12CCC(=O)[C@@H]3Oc4c(O)ccc5c4[C@@]31CCN(CC1CC1)[C@@H]2C5)c1ccc2ccccc2c1` the Activity (Mu-type opioid receptor [1]) was 0%, the Ratio Ki (Homo sapiens [2]) was 4 and the Ratio Ki (Homo sapiens [3]) was < 1.
For `O=C(O[C@@]12CCC(=O)[C@@H]3Oc4c(O)ccc5c4[C@@]31CCN(CC1CC1)[C@@H]2C5)c1ccncc1`, the Activity (Mu-type opioid receptor [1]) was 0%, the Ratio Ki (Homo sapiens [2]) was 73 and the Ratio Ki (Homo sapiens [3]) was 9.
`COC(=O)/C=C/C(=O)N[C@@H]1CC[C@@]2(O)[C@H]3Cc4ccc(O)c5c4[C@@]2(CCN3CC2CC2)[C@H]1O5` gave an Activity (Mu-type opioid receptor [1]) of 0%, a Ki [4] of 27.8 nM and a Ki (Mu-type opioid receptor [5]) of 0.41 nM. The Ki [6] was 0.94 nM.
`O=C(O[C@@]12CCC(=O)[C@@H]3Oc4c(O)ccc5c4[C@@]31CCN(CC1CC1)[C@@H]2C5)c1ccc2ccccc2n1` was tested, and the Activity (Mu-type opioid receptor [1]) was 0%, the Ratio Ki (Homo sapiens [2]) was 16 and the Ratio Ki (Homo sapiens [3]) was 47.
Work on `C[C@@H](O)[C@H](NC(=O)[C@H](NC(=O)[C@@H](NC(=O)[C@H](CCCNC(=N)N)NC(=O)C(Cc1c[nH]c2ccccc12)NC(=O)[C@@H](Cc1ccc(O)cc1)NC(=O)[C@H](CS)NC(=O)[C@H](N)Cc1ccccc1)[C@@H](C)O)C(C)(C)S)C(=O)O` (stereo in doubt) yielded an Activity (Mu-type opioid receptor [1]) of 0%, a Ratio Ki (Homo sapiens [2]) of 713 and a Ratio Ki (Homo sapiens [3]) of 501.
In the case of `O=C(O[C@@]12CCC(=O)[C@@H]3Oc4c(O)ccc5c4[C@@]31CCN(CC1CC1)[C@@H]2C5)c1ccccc1`, the Activity (Mu-type opioid receptor [1]) is reported as 0%, the Ratio Ki (Homo sapiens [2]) is reported as > 81 and the Ratio Ki (Homo sapiens [3]) is reported as 5.
In the case of `O=C(O[C@@]12CCC(=O)[C@@H]3Oc4c(O)ccc5c4[C@@]31CCN(CC1CC1)[C@@H]2C5)c1cc2ccccc2cn1`, the Activity (Mu-type opioid receptor [1]) is reported as 0%, the Ratio Ki (Homo sapiens [2]) is reported as > 146 and the Ratio Ki (Homo sapiens [3]) is reported as > 146.
With `O=C(O[C@@]12CCC(=O)[C@@H]3Oc4c(O)ccc5c4[C@@]31CCN(CC1CC1)[C@@H]2C5)c1cnc2ccccc2c1` the Activity (Mu-type opioid receptor [1]) was 22%, the Ratio Ki (Homo sapiens [2]) was 304 and the Ratio Ki (Homo sapiens [3]) was 55.
Work on `COc1cccc2c1[C@]13CCN(CC4CC4)[C@H](C2)[C@]1(OC)CCC(=O)C3` yielded a Ratio Ki (Homo sapiens [2]) of 40 and a Ratio Ki (Homo sapiens [3]) of 45.
In the case of `O=C(O[C@@]12CCC(=O)[C@@H]3Oc4c(O)ccc5c4[C@@]31CCN(CC1CC1)[C@@H]2C5)c1cccnc1`, the Activity (Mu-type opioid receptor [1]) is reported as 0%, the Ratio Ki (Homo sapiens [2]) is reported as 107 and the Ratio Ki (Homo sapiens [3]) is reported as 30.
Work on `O=C(O[C@@]12CCC(=O)[C@@H]3Oc4c(O)ccc5c4[C@@]31CCN(CC1CC1)[C@@H]2C5)c1ccccn1` yielded an Activity (Mu-type opioid receptor [1]) of 0%, a Ratio Ki (Homo sapiens [2]) of 838 and a Ratio Ki (Homo sapiens [3]) of 182. For the same molecule, the Ke (Mu-type opioid receptor [7]) was 0.2 nM.
